From ChEMBL document CHEMBL3826876, “Toward the Development of Specific G-Quadruplex Binders: Synthesis, Biophysical, and Biological Studies of New Hydrazone Derivatives” (J Med Chem, 2016)
Calls of active or inactive are those of the source. The calls are words filed in the database; no cut-off is given here.

Tests used:
[1] = Binding affinity to synthetic telomere 26 G-quadruplex DNA assessed as change in melting temperature at 4 mol equiv in presence of 100 mM KCl buffer by circular dichroism spectroscopic analysis
Method in brief: (§1)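 CD melting, 20-100 °C at 1 °C/min, signal at 264 (parallel), 290 (antiparallel) or 280 nm (duplex). G4 DNA 10 µM or duplex 15 µM, folded by heating at 90 °C 5 min and slow cooling, in 10 mM potassium phosphate (c-kit1, Tel23, Tel26) or lithium phosphate (Tel23-p, ds12) pH 7.0 with 100 mM KCl. Ligand 4 equiv; Tm by curve fit, ΔTm vs DNA alone; duplicate average.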

[2] = Effect on synthetic c-MYC G-quadruplex DNA topology at 4 mol equiv by circular dichroism spectroscopic analysis
Method in brief: (§2)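 CD spectra at 20 °C, 230-360 nm, 3 scans averaged, baseline subtracted; 10 µM G4 or 15 µM duplex in potassium- or lithium-phosphate pH 7.0 buffers with 100 mM KCl (c-kit2, c-myc: 5 mM potassium phosphate, 20 mM KCl); ligand 4 molar equiv added to folded DNA from 6 mM DMSO stock.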

Homo sapiens [3] = organism: Homo sapiens; assay: Binding affinity to human 5'-FAM/3'-TAMRA labeled telomere 21 G-quadruplex DNA assessed as increase in melting temperature by FRET assay
Method in brief: (§3)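 FRET melting screen in 60 mM potassium cacodylate pH 7.4, labelled probe 400 nM annealed at 85 °C for 10 min; ligands at various concentrations up to 20 µM, diluted from 10 mM DMSO stock via 10 mM HCl. Excitation 450-495 nm, emission 515-545 nm, 30-100 °C in 0.5 °C steps with 30 s hold; ΔTm by curve fitting, triplicate.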

[4] = Binding affinity to synthetic c-KIT2 G-quadruplex DNA assessed as change in melting temperature at 4 mol equiv in presence of 20 mM KCl buffer by circular dichroism spectroscopic analysis
Method in brief: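 CD melting as for other targets (20-100 °C, 1 °C/min, 10 µM folded G4, ligand 4 equiv), but in 5 mM potassium phosphate with 20 mM KCl; c-kit2 read at 264 nm as parallel G4. ΔTm from fitted Tm, duplicate average.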

[5] = Effect on synthetic c-KIT2 G-quadruplex DNA topology at 4 mol equiv by circular dichroism spectroscopic analysis; method in brief: as §2
[6] = Binding affinity to synthetic c-KIT1 G-quadruplex DNA assessed as change in melting temperature at 4 mol equiv in presence of 100 mM KCl buffer by circular dichroism spectroscopic analysis; method in brief: as §1
[7] = Effect on synthetic telomere 23 G-quadruplex DNA topology at 4 mol equiv by circular dichroism spectroscopic analysis; method in brief: as §2
[8] = Binding affinity to synthetic telomere 23 G-quadruplex DNA assessed as change in melting temperature at 4 mol equiv in presence of 100 mM KCl buffer by circular dichroism spectroscopic analysis; method in brief: as §1
Homo sapiens [9] = organism: Homo sapiens; assay: Binding affinity to human 5'-FAM/3'-TAMRA labeled duplex DNA T-loop assessed as increase in melting temperature by FRET assay; method in brief: as §3
[10] = Effect on synthetic telomere 23 parallel G-quadruplex DNA topology at 4 mol equiv by circular dichroism spectroscopic analysis; method in brief: as §2
[11] = Binding affinity to synthetic c-MYC G-quadruplex DNA assessed as change in melting temperature at 4 mol equiv in presence of 20 mM KCl buffer by circular dichroism spectroscopic analysis
[12] = Effect on synthetic telomere 26 G-quadruplex DNA topology at 4 mol equiv by circular dichroism spectroscopic analysis; method in brief: as §2
[13] = Effect on synthetic c-KIT1 G-quadruplex DNA topology at 4 mol equiv by circular dichroism spectroscopic analysis; method in brief: as §2
[14] = Effect on synthetic self-complementary DNA 12-mer duplex topology at 4 mol equiv in presence of K+ ions by circular dichroism spectroscopic analysis; method in brief: as §2
[15] = Binding affinity to synthetic telomere 23 parallel G-quadruplex DNA assessed as change in melting temperature at 4 mol equiv in presence of 100 mM KCl buffer by circular dichroism spectroscopic analysis; method in brief: as §1
[16] = Induction of parallel G-quadruplex formation in synthetic unfolded c-KIT2 DNA assessed as increase in molar ellipticity after 10 mins in absence of metal cation by circular dichroism titration method
Method in brief: (§4)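 CD titration without metal ions: unfolded oligonucleotide 12-15 µM in 50 mM Tris; ligand added in 0.5 equiv steps, spectrum recorded 10 min after each addition at 20 °C, 230-360 nm, 3 scans averaged.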

[17] = Binding affinity to 5'-FAM/3'-TAMRA labeled c-KIT2 G-quadruplex DNA (unknown origin) assessed as change in melting temperature at 4:1 ligand:DNA ratio in presence of 20 mM KCl buffer by FRET assay
Method in brief: (§5)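 FRET melting of FAM/TAMRA-labelled G4 oligos (400 nM, annealed 85 °C 10 min) with ligand at 4 equiv, same buffers as CD (20 mM KCl for c-kit2 and c-myc; 100 mM KCl for telomeric parallel form, annealed at high concentration). Excitation 450-495 nm, emission 515-545 nm, read every 0.5 °C over 30-100 °C; ΔTm by curve fit; duplicate runs averaged.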

[18] = Induction of G-quadruplex formation in synthetic unfolded telomere 23 DNA assessed as increase in molar ellipticity after 10 mins in absence of metal cation by circular dichroism titration method; method in brief: as §4
[19] = Induction of parallel G-quadruplex formation in synthetic unfolded c-KIT1 DNA assessed as increase in molar ellipticity after 10 mins by in absence of metal cation circular dichroism titration method; method in brief: as §4
[20] = Binding affinity to synthetic c-KIT2 G-quadruplex DNA assessed as increase in thermal stability in presence of 20 mM KCl buffer by circular dichroism spectroscopic analysis
Method in brief: (§6)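 CD melting in 5 mM potassium phosphate, 20 mM KCl, 10 µM folded G4, heated 20-100 °C at 1 °C/min; ligand:DNA ratios 1:1, 2:1 and 4:1 compared; Tm from curve fit.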

[21] = Binding affinity to synthetic self-complementary DNA 12-mer duplex assessed as change in melting temperature at 4 mol equiv in presence of 100 mM KCl buffer by circular dichroism spectroscopic analysis; method in brief: as §1
[22] = Binding affinity to 5'-FAM/3'-TAMRA labeled c-MYC G-quadruplex DNA (unknown origin) assessed as change in melting temperature at 4:1 ligand:DNA ratio in presence of 20 mM KCl buffer by FRET assay; method in brief: as §5
[23] = Binding affinity to human 5'-FAM/3'-TAMRA labeled telomere 21 parallel G-quadruplex DNA (unknown origin) assessed as change in melting temperature at 4:1 ligand:DNA ratio in presence of 100 mM KCl buffer by FRET assay; method in brief: as §5
[24] = Effect on preformed synthetic c-MYC parallel G-quadruplex DNA topology in tris buffer after 10 mins by circular dichroism titration method
U2OS [25] = assay: Cytotoxicity against human U2OS cells assessed as cell death after 24 hrs by FACS analysis; assay type: cell-based
U2OS [26] = assay: Cytotoxicity against human U2OS cells assessed as cell death after 24 hrs by microscopic analysis; assay type: cell-based
U2OS [27] = assay: Cytotoxicity against human U2OS cells assessed as cell killing after 24 hrs by MTT assay; assay type: functional, cell-based
Method in brief: (§7)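 U2OS and HCT116 in DMEM with 10% FBS, 1% L-glutamine, seeded at 40000 cells/ml; 24 h later exposed for 1 h or 24 h, then drug-free medium 1-2 days. MTT 1 h at 37 °C, DMSO solubilisation, absorbance 595 nm. IC50 by linear regression; two independent experiments in triplicate, mean ± SE.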

[28] = Cytotoxicity against human HCT116 cells assessed as cell killing after 24 hrs by MTT assay; assay type: functional, cell-based; conditions: HCT-116, 24 h; method in brief: as §7
[29] = Cytotoxicity against human HCT116 cells assessed as cell killing after 1 hr by MTT assay; assay type: functional, cell-based; conditions: HCT-116, 1 h; method in brief: as §7
U2OS [30] = assay: Cytotoxicity against human U2OS cells assessed as cell killing after 1 hr by MTT assay; assay type: functional, cell-based; method in brief: as §7
[31] = Binding affinity to synthetic c-MYC G-quadruplex DNA assessed as increase in thermal stability in presence of 20 mM KCl buffer by circular dichroism spectroscopic analysis; method in brief: as §6

| Structure (SMILES) | ΔTm [1] [°C] | Activity [2] | Activity (Homo sapiens [3]) | ΔTm [4] [°C] | Activity [5] | ΔTm [6] [°C] | Activity [7] | ΔTm [8] [°C] | Activity (Homo sapiens [9]) | Activity [10] | ΔTm [11] [°C] | Activity [12] | Activity [13] | Activity [14] | ΔTm [15] [°C] | ΔTm [21] [°C] | also measured |
| --- | --- | --- | --- | --- | --- | --- | --- | --- | --- | --- | --- | --- | --- | --- | --- | --- | --- |
| N=C(N)N/N=C/c1c(-c2ccsc2)nc2n1ccc1nc(-c3ccsc3)c(/C=N/NC(=N)N)n12 | -6.5 | inactive | Active | > 20 | inactive | > 15 | inactive | -4.9 | – | inactive | > 20 | inactive | inactive | inactive | > 20 | 3.5 | Activity [16]: Active; ΔTm [17]: > 20 °C; Activity [18]: inactive; Activity [19]: Dose-dependent effect; Activity [20]: Dose-dependent effect; ΔTm [22]: > 20 °C; ΔTm [23]: > 20 °C; Activity [24]: inactive |
| Cl.Cl.N=C(N)N/N=C/c1c(-c2ccccc2)nc2n1ccc1nc(-c3ccccc3)c(/C=N/NC(=N)N)n12 | – | – | – | – | – | – | – | – | – | – | – | – | – | – | – | – | Activity (U2OS [25]): Non-toxic; Activity (U2OS [26]): Non-toxic; IC50 (U2OS [27]): 16 µM; IC50 [28]: 5.12 µM; IC50 [29]: 35.1 µM; IC50 (U2OS [30]): 101 µM |
| CN1C(=C2\C(=N\Nc3ccccn3)c3ccccc3N2C)/C(=N/Nc2ccccn2)c2ccccc21 | -2 | inactive | inactive | 2 | inactive | 1.5 | inactive | -2.5 | – | inactive | 1.6 | inactive | inactive | inactive | 4 | -0.7 | – |
| C(=N\NC1=NCCN1)/c1c(-c2ccccc2)nc2n1ccc1nc(-c3ccccc3)c(/C=N/NC3=NCCN3)n12 | -8.9 | inactive | Active | > 20 | inactive | 1.6 | inactive | -14 | – | inactive | > 15 | inactive | inactive | inactive | 10.8 | 1.3 | Activity [16]: Active; ΔTm [17]: > 20 °C; Activity [18]: inactive; Activity [19]: Dose-dependent effect; Activity [20]: Dose-dependent effect; ΔTm [22]: > 15 °C; ΔTm [23]: > 15 °C; Activity [24]: inactive; Activity [31]: Dose-dependent effect |
| C(=N\Nc1ccccn1)/c1c(-c2ccccc2)nc2n1ccc1nc(-c3ccccc3)c(/C=N/Nc3ccccn3)n12 | -1.6 | inactive | inactive | 0 | inactive | 0.4 | inactive | -1 | – | inactive | -0.2 | inactive | inactive | inactive | 1.3 | 0.9 | – |
| CN1C(=C2\C(=N\NC(=N)N)c3ccccc3N2C)/C(=N/NC(=N)N)c2ccccc21 | 0.2 | inactive | inactive | 8.2 | inactive | 0.9 | inactive | -0.5 | – | inactive | 11 | inactive | inactive | inactive | 7.7 | -0.8 | – |

The next lines start with results.

| ΔTm [1] [°C] | Activity [2] | Activity (Homo sapiens [3]) | ΔTm [4] [°C] | Activity [5] | ΔTm [6] [°C] | Activity [7] | ΔTm [8] [°C] | Activity (Homo sapiens [9]) | Activity [10] | ΔTm [11] [°C] | Activity [12] | Activity [13] | Activity [14] | ΔTm [15] [°C] | ΔTm [21] [°C] | Structure (SMILES) | also measured |
| --- | --- | --- | --- | --- | --- | --- | --- | --- | --- | --- | --- | --- | --- | --- | --- | --- | --- |
| 5.8 | inactive | Active | > 20 | inactive | > 15 | inactive | 6 | Active | inactive | > 20 | inactive | inactive | inactive | > 20 | – | Cn1c(Cl)c(/C=N/NC(=N)N)c2ccc(/C=N/NC(=N)N)cc21 | – |
| 1.3 | inactive | Active | > 15 | inactive | > 15 | inactive | 3 | Active | inactive | > 20 | inactive | inactive | inactive | > 20 | – | Cn1c(Cl)c(/C=N/NC(=N)N)c2cc3c(/C=N/NC(=N)N)c(Cl)n(C)c3cc21 | – |
| 5.1 | inactive | Active | > 15 | inactive | > 15 | inactive | 5.6 | Active | inactive | > 20 | inactive | inactive | inactive | > 20 | – | N=C(N)N/N=C/c1ccc2c(/C=N/NC(=N)N)c(Cl)n(-c3ccccc3)c2c1 | – |
